Bioassay records deposited in PubChem by Broad Institute.
Most compounds without a hit are left out; they make up all but 3% or so of the library.
NSD2 HMT inh = blocks human histone methyltransferase NSD2. inhibition, % at 12.5 µM. AID 743445. NSD2 peptide methylation, AlphaScreen, 120 min. O96028. 310,000 tested, 0.54% active; in the data active means inhibition above about 50%
Xi reactivation = reactivates the inactive X chromosome in mouse fibroblasts. XiGFP mouse fibroblasts, % GFP-positive cells imaging, 3 d; cells co-treated with 5-aza-dC sensitizer; scaled so ellipticine positive control = 100%. activation, % at 7.58 µM. 360,000 tested, 0.055% active;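 active means mean normalized replicate activation at least 10% and every replicate at or above 10%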;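 further: 0% = median of on-plate neutral control wells and 100% = ellipticine 6 µM median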
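Material: SV40-immortalized XiGFP fibroblast cells, line 68-5-11 | Buffer or medium: DMEM containing 5-aza-dC | Dosing: One concentration, pinned | Times: 3 d treatment, 15 min room-temperature fixation | Controls: Ellipticine 6 µM positive control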
esBAF inh = blocks esBAF chromatin remodeling in mouse ES cells; reporter increase, % at 12.5 µM; Bmi1-luciferase knock-in reporter, 24 h; 100% = twice the neutral-well signal; 350,000 tested, 2% active; in the data active means activation above about 40%;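 further: 0% = median of the plate's neutral control wells and 100% = double that signal; a rise in the Bmi1 reporter signal indicates esBAF inhibition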
Wnt bcat act = Wnt/beta-catenin pathway activation. Wnt/beta-catenin reporter cell assay, activator, plate reader. activation, % at 9.35 µM. 300,000 tested, 1.2% active. AID 743398; in the data active means activation above about 30%, passing the limit was not always enough;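 further: 0% = neutral control wells and 100% = positive control wells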
CASP6 VEID inh = inhibitors of human caspase-6; P55212; purified caspase-6, Z-VEID-R110 cleavage fluorescence; inhibition, % at 12.5 µM; 350,000 tested, 0.53% active;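 active means mean inhibition across replicates at least about 35%, with every replicate also reaching that limit, limit read from the data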;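 further: 0% = median of neutral control wells and 100% = no fluorescence left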
Target sequence (P55212 24-179 limits assumed): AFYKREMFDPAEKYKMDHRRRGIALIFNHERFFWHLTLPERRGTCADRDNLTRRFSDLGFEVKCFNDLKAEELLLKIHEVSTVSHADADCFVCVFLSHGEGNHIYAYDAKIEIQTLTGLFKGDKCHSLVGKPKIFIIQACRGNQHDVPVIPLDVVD
Target sequence (P55212 194-293 limits assumed): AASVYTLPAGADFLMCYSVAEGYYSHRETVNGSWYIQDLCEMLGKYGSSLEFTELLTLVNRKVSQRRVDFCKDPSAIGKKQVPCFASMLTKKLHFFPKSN
MITF act = increases MITF-driven TRPM1 promoter luciferase signal. SK-MEL-5 TRPM1-promoter luciferase, 24 h; % of positive control, neutral wells = 0. activation, % at 12.5 µM. 300,000 tested, 0.75% active;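 active means mean activation of at least 80% with every replicate also reaching 80%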;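 further: 0% = neutral control wells and 100% = parthenolide positive control wells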
An asterisk follows results filed as active; ? = inconclusive; nt = not tested or not shown.

SMILES	NSD2 HMT inh	Xi reactivation	esBAF inh	Wnt bcat act	CASP6 VEID inh	MITF act
CC(=O)c1ccc(/C=C/c2nc3ccccc3n2C)o1	19.9	0.0	nt	34.7*	0.8	nt
O=S(=O)(/N=C(/Nc1nccs1)c1ccc(F)cc1)c1ccccc1	-1.9	0.1	-6.9	-7.9	-1.2	1.1
Cc1cnc(C(=O)Nc2ccc(N3CCCCC3)cc2)cn1	2.2	0.1	nt	8.4	-2.6	91.6*
Cc1ccc(CNC(=O)COC(=O)C2CCN(S(=O)(=O)c3cccs3)CC2)cc1	-7.0	0.0	2.3	95.8*	-2.0	-2.5
O=c1c2ccccc2cnn1CCOc1cccc(Br)c1	-10.1	0.0	49.0*	20.9	-1.4	-2.3
Oc1ccc(/C=N/Nc2ccnc3cc(Cl)ccc23)c(O)c1	2.6	68.1*	32.6	2.9	69.2*	-8.3
CC(=O)Nc1ccc2c(c1)C(=O)N(C)C[C@@H](C)[C@@H](CN(C)C(=O)NC(C)C)O2	nt	0.2	nt	nt	nt	nt
CC(=Nc1ccc(C)cc1)c1sc2ccccc2c1O	-0.7	nt	nt	46.4*	nt	26.6
Cc1ccc(S(=O)(=O)N(C)C[C@@H]2Oc3ncc(-c4ccncc4)cc3C(=O)N([C@H](C)CO)C[C@@H]2C)cc1	nt	-1.0	-0.1	nt	-0.6	nt
COCC(=O)N1C[C@H](C)[C@@H](OC)CN(C)C(=O)c2cc(NC(=O)c3cc(C)on3)ccc2OC[C@H]1C	nt	0.1	-2.9	nt	nt	nt
C/C(=N\NS(=O)(=O)c1ccc(C)c([N+](=O)[O-])c1)c1cc2ccccc2o1	20.4	nt	nt	nt	nt	-7.7
Cn1cccc1C(=O)OCc1cc(Cl)cc2c1OCOC2	2.4	nt	36.9	72.7*	nt	68.6
O=c1c2ccccc2oc2cc(-c3ccc(CN4CCOCC4)cc3)ccc12	nt	-0.1	76.9*	?	0.1	?
CCN(CC)CCNC(=O)c1cc(-c2ccc(Br)s2)nc2ccccc12	3.3	0.2	-6.7	1.0	-3.9	11.7
O=C(C[C@@H]1C=C[C@H](NC(=O)Nc2cc(F)ccc2F)[C@@H](CO)O1)NCc1ccccn1	nt	-0.6	-0.1	nt	-3.0	nt
O=C(Nc1ccccc1)N[C@@H]1CC[C@H](CCn2cc(-c3ccccc3F)nn2)O[C@H]1CO	nt	-0.4	nt	nt	1.9	nt
CCOC(=O)c1sc(=NC(=O)c2cccc(C)c2)n(C)c1C	-4.3	0.0	nt	13.8	0.9	48.7
O=C(Nc1ccc(Cl)cc1Cl)c1ccc2c(c1)OCCO2	-1.0	0.4	-5.2	51.8*	3.1	50.0
Cc1ccc(NC(CC(=O)c2ccccc2)C(=O)O)cc1Cl (configuration not stated)	nt	-0.1	nt	52.9*	-1.5	73.4
O=C(C[C@@H]1CC[C@@H]2[C@H](COC[C@@H](O)CN2C(=O)c2ccncc2)O1)NC1CCC1	nt	0.3	-1.0	nt	2.1	nt
COc1ccc(NC(=O)Nc2ccccc2F)c([N+](=O)[O-])c1	-1.8	0.0	nt	25.3	39.1*	43.3
O=C(Nc1ccccc1)OCCOc1ccccc1Br	-2.7	0.0	45.3*	21.6	-0.7	nt
COc1ccc(N=Cc2c(O)[nH]c3ccccc23)cc1	1.5	nt	6.9	59.2*	nt	49.9
COc1ccccc1OCCNC(=O)c1ccc2c(c1)OCCO2	-0.2	0.0	8.4	52.0*	-0.7	59.0
O=C1c2ccccc2NC(c2cccc([N+](=O)[O-])c2)N1CCc1ccccc1 (configuration not stated)	1.2	nt	45.8*	6.1	6.0	6.3
SMILES	NSD2 HMT inh	Xi reactivation	esBAF inh	Wnt bcat act	CASP6 VEID inh	MITF act
O=C(Nc1ccc2c3c(cccc13)CC2)c1ccc(Br)o1	7.2	nt	79.4*	nt	nt	74.0
Cc1ccc(CC#N)c(-c2c(CC#N)ccc(C)c2C)c1C	-3.7	0.1	4.9	-2.3	0.4	nt
COc1ccc(Cc2nc3ccc(C(=O)NCc4cc(C)no4)cc3o2)cc1	-1.7	0.1	64.6*	7.2	1.7	90.9*
COc1ccc(/C=N/N2CCOCC2)cc1O	-0.1	0.0	20.0	nt	nt	14.3
Cc1noc(C)c1S(=O)(=O)Nc1ccc2c(c1)C(=O)N([C@@H](C)CO)C[C@@H](C)[C@@H](CN(C)C(=O)NC1CCCCC1)OCCCC[C@@H](C)O2	nt	0.1	2.8	nt	-1.1	nt
O=C(C[C@H]1CC[C@H]2[C@@H](COC[C@H](O)CN2Cc2cccc(F)c2)O1)NCc1cccc(F)c1	nt	0.3	-0.3	nt	-2.3	nt
Cc1cc(Br)ccc1SCC(=O)OCC(=O)NCc1ccco1	1.4	-0.1	nt	3.3	48.2*	9.5
COc1ccc(-c2cc(C(=O)N3CCN(c4ccccc4O)CC3)c3ccccc3n2)cc1OC	-1.1	0.4	nt	1.0	1.4	10.4
